# Source: PMC3226999 (Food chemistry, 2012)
# “Also recorded” adds a separate entry of the source.
# Tests used:
# [1] = tested on: purified recombinant caspase-1, −3, and −7; assay: Preliminary survey of inhibition of purified recombinant activated caspases; assay type: biochemical; settings: for inhibition of purified caspase-1, −3, or −7 activity: 200 μM, 100 μM, 50 μM flavonoid (Figure 4); for caspase specificity: among caspase-1, −3, −7
# [2] = tested on: caspase-3 and −7 activity in MDA-MB-231 cells; assay: Caspase-Glo 3/7 luminometric assay in cells; assay type: cell-based, human; settings: for reduction of staurosporine-induced caspase-3/−7 activity: 1 μM staurosporine plus flavonoid 200, 100, 25 μM, 24 h (Figure 3B); for caspase-3 or −7 activity in treated cells versus DMSO control: 200 μM flavonoid or 1 μM staurosporine, 24 h (Figure 3A)
# Outline: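 MDA-MB-231 cells were grown in high-glucose DMEM with 10% BGS at 37 °C and 5% CO2. They were seeded at 0.5 × 10^4 cells/well, then treated after 24 h with test compound and/or staurosporine for 24 h. Alternatively, medium was replaced with 200 μM compound plus 1 μM staurosporine just before assay. Caspase-3/7 activity was read by Caspase-Glo 3/7 luminescence as fold activation over DMSO-treated cells (n=3, standard error of margin, t-test).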
# recombinant caspase-3 = target: T1, recombinant caspase-3 (Homo sapiens, UniProt P42574); assay type: biochemical
# T1 sequence (P42574 29-175 limits assumed): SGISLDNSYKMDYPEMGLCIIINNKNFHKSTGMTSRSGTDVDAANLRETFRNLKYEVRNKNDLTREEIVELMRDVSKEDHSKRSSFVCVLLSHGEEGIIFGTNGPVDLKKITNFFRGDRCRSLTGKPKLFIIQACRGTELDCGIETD
# T1 sequence (P42574 176-277 limits assumed): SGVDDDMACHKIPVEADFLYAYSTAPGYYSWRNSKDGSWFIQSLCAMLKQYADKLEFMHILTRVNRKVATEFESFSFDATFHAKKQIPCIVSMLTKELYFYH
Compound,"inhibition of purified caspase-1, −3, or −7 activity [1]",reduction of staurosporine-induced caspase-3/−7 activity [2],caspase-3 or −7 activity in treated cells versus DMSO control [2],caspase specificity [1],IC50 (recombinant caspase-3) [µM],"type of caspase inhibition ([1]; Lineweaver-Burk plots, caspase-1, −3, −7)"
"O=c1c(-c2ccc(O)cc2)coc2cc(O)cc(O)c12 [Genistein, genistein]",unable to inhibit caspase activity,,,,,
"O=c1cc(-c2ccccc2)oc2cc(O)cc(O)c12 [Chrysin, chrysin]",did not exhibit strong dose-dependent inhibition,,,,,
"O=c1c(-c2ccc(O)cc2)coc2cc(O)ccc12 [Daidzein, daidzein]",did not exhibit strong dose-dependent inhibition; also recorded: unable to inhibit caspase activity,,,,,
"O.Oc1cc(O)c2c(c1)O[C@H](c1ccc(O)c(O)c1)[C@@H](O)C2 [Catechin, catechin]",did not exhibit strong dose-dependent inhibition,,,,,
"O=c1c(O)c(-c2ccc(O)cc2)oc2cc(O)cc(O)c12 [Kaempferol, kaempferol]","significant, dose-dependent inhibition",reduction in activity was dose dependent,decrease in caspase-3 or −7 activity,,,
"O=c1c(O)c(-c2ccc(O)c(O)c2)oc2cc(O)cc(O)c12 [Quercetin, quercetin]","significant, dose-dependent inhibition",able to reduce the staurosporine-induced activity,increase caspase-3 or −7 activity only slightly,specificity for caspase-3,,
"O=C1C[C@@H](c2ccc(O)cc2)Oc2cc(O)cc(O)c21 [Narigenin, naringenin]",did not exhibit strong dose-dependent inhibition,,,,,
"O=c1cc(-c2ccc(O)cc2)oc2cc(O)cc(O)c12 [Apigenin, apigenin]",did not exhibit strong dose-dependent inhibition,reduction in activity was dose dependent,decrease in caspase-3 or −7 activity,,,
"CN[C@@H]1C[C@H]2O[C@@](C)([C@@H]1OC)n1c3ccccc3c3c4c(c5c6ccccc6n2c5c31)C(=O)NC4 [Staurosporine, staurosporine, reference compound]",,,very strong caspase-3 or −7 activation,,,
"O=c1c(O)c(-c2cc(O)c(O)c(O)c2)oc2cc(O)cc(O)c12 [Myricetin, myricetin]","significant, dose-dependent inhibition; also recorded: one of the more potent inhibitors",able to reduce the staurosporine-induced activity,,specificity for caspase-1,25,competitive
"O=c1cc(-c2ccc(O)c(O)c2)oc2cc(O)cc(O)c12 [Luteolin, luteolin]","significant, dose-dependent inhibition",reduction in activity was dose dependent,decrease in caspase-3 or −7 activity,,,
